Experimental data published in ChEMBL document CHEMBL1155659, “Chemistry of sponges. 19. Novel bioactive metabolites from Hamigera tarangaensis” (J Nat Prod, 2000).
Calls of active or inactive are those of the source. The calls are words filed in the database; no cut-off is given here.

Experiments:
[1] = system: P388; assay: Cytotoxicity against mouse P388 cells; assay type: functional, cell-based
[2] = system: Escherichia coli; assay: Antibacterial activity against Escherichia coli; assay type: functional, organism-based
[3] = system: Candida albicans; assay: Antifungal activity against Candida albicans; assay type: functional, organism-based
[4] = system: Bacillus subtilis; assay: Antibacterial activity against Bacillus subtilis at 96 ug; assay type: functional; details: read-out: IZ
[5] = system: Bacillus subtilis; assay: Antibacterial activity against Bacillus subtilis at 150 ug; assay type: functional; details: read-out: IZ
[6] = system: Bacillus subtilis; assay: Antibacterial activity against Bacillus subtilis at 156 ug; assay type: functional; details: read-out: IZ
[7] = system: Trichophyton mentagrophytes; assay: Antifungal activity against Trichophyton mentagrophytes; assay type: functional, organism-based
[8] = system: Herpesviridae sp.; assay: Antiviral activity against Herpesvirus; assay type: functional
Summary of the method: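 Disk-based antiviral test, sample loaded at 132 μg per disk onto herpes-virus-infected cell wells; read-out is percent virus inhibition, with cytotoxicity scored across the whole well.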

[9] = system: Enterovirus C; assay: Antiviral activity against Poliovirus; assay type: functional
Summary of the method: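 Disk assay at 132 μg per disk, scored as percent virus inhibition, with cytotoxicity assessed across the whole well.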

[10] = system: Bacillus subtilis; assay: Antibacterial activity against Bacillus subtilis; assay type: functional, organism-based

SMILES | IC50 [1] [µM] | Activity [2] | Activity [3] | zone of inhibition at 96 µg/disc [4] [mm] | zone of inhibition at 150 µg/disc [5] [mm] | zone of inhibition at 156 µg/disc [6] [mm] | Activity [7] | Activity [8] | Activity [9] | Activity [10] | inhibition (INH) [8] [%] | inhibition (INH) [9] [%]
Cc1cc([C@H]2[C@@H](C(C)C)CC[C@@]2(C)CC(=O)O)c2c(c1Br)O[C@H](C)NC2=O | 74.2 | inactive | inactive | 3 | 3 | 3 | inactive | inactive | inactive | – | – | –
COC(=O)[C@]1(O)C(=O)c2c(O)cc(C)cc2[C@H]2[C@@H](C(C)C)CC[C@]21C | – | inactive | inactive | – | – | – | inactive | inactive | inactive | – | – | –
COC(=O)[C@]1(O)C(=O)c2c(cc(C)c(Br)c2O)[C@H]2[C@@H](C(C)C)CC[C@]21C | – | inactive | inactive | – | – | – | inactive | inactive | inactive | inactive | – | –
Cc1c(Br)c(O)c2c(c1Br)[C@H]1[C@@H](C(C)C)CC[C@@]1(C)C(=O)C2=O [4-BROMOHAMIGERAN B] | 13.9 | inactive | inactive | – | – | – | inactive | inactive | inactive | – | – | –
Cc1cc2c(c(O)c1Br)C(=O)C(=O)[C@]1(C)CC[C@H](C(C)C)[C@H]21 [HAMIGERAN B] | – | inactive | inactive | – | – | – | – | – | – | – | 100 | 100
CC(=O)O[C@H]1C(=O)C(=O)c2c(cc(C)c(Br)c2O)[C@H]2[C@@H](C(C)C)CC[C@@]12C [HAMIGERAN C] | 16 | inactive | inactive | 3 | 3 | 3 | – | inactive | inactive | – | – | –
Cc1cc2c3c(c1Br)O[C@H](C)N=C3C(=O)C[C@]1(C)CC[C@H](C(C)C)[C@H]21 [HAMIGERAN D] | 8 | inactive | inactive | 3 | 3 | 3 | – | inactive | inactive | – | – | –
CCOC(=O)c1c([C@H]2[C@@H](C(C)C)CC[C@@]2(C)C(=O)OCC)cc(C)c(Br)c1OCC [TRYETHYLHAMIGERAN E] | 54.2 | inactive | inactive | – | – | – | inactive | inactive | inactive | inactive | – | –
